In publication PMC10851409 (ACS Omega, 2024):

Key:
[1] = target: T1, bovine serum albumin (BSA) (Bos taurus, UniProt P02769); test: Steady-state fluorescence quenching of BSA; type: binding; conditions: for Number of binding sites n / Stern–Volmer constant Ksv / Bimolecular quenching rate parameter kq: 298 K; for Stern–Volmer constant Ksv: pH 7.4; for Bimolecular quenching rate parameter kq: τo = 10^–8 s; for Fluorescence quenching mechanism: BSA fluorescence, kq compared with 2.0 × 10^10 m^–1 s^–1
T1 sequence (P02769 25-607): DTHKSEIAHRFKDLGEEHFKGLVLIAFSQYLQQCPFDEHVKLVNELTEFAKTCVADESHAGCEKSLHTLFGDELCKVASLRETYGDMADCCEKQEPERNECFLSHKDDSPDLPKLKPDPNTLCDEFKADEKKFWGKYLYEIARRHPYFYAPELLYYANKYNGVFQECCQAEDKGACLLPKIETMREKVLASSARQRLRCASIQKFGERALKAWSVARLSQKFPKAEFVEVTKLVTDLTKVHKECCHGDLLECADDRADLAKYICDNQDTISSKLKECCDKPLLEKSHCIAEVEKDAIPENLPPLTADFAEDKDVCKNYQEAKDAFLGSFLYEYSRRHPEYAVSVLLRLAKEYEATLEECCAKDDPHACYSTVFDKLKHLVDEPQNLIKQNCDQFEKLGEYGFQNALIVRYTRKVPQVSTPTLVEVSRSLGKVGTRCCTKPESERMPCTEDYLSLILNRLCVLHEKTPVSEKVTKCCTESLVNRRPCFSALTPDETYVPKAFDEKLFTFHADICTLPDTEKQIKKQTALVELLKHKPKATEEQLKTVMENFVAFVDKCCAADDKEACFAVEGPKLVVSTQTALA
In short: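 BSA stock in PBS pH 7.4, with concentration set from absorbance (ε 43,824 M–1 cm–1); test compounds from DMSO stocks, 2.46–22.22 μM. Emission recorded in a 1.0 cm quartz cuvette at 298 K with excitation at 280 nm and 5 nm excitation/emission bandwidths. Stern–Volmer and modified Stern–Volmer plots analysed; kq calculated using τo of 10–8 s for native BSA.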

Plasmodium falciparum = conditions: read-out: IC50 antiplasmodial; P. falciparum; cited from earlier work
[2] = target: T1, bovine serum albumin (BSA); test: UV–vis absorption titration of BSA; type: binding; conditions: pH 7.4; for Enthalpy ΔH / Entropy ΔS: from Kb at 298 and 308 K
In short: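 Peltier-thermostatted spectrophotometer, 1 cm quartz cell, 1 nm slit, spectra over 200–500 nm. BSA in PBS pH 7.4 titrated with test compound (2.46–22.22 μM) and read at 279 nm; ligand-alone absorbance also recorded. Run at 298 and 308 K. Kb taken from the […] of the Benesi–Hildebrand plot, A0/(A–A0) versus 1/[compound]; thermodynamic parameters derived from Kb at both temperatures.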

[3] = target: T1, bovine serum albumin (BSA); test: Time-resolved fluorescence decay of BSA; type: binding; conditions: 298 K; for α1 / α2 / α3 / τ1 / τ2 / τ3: triexponential fitting
In short: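 Time-correlated single-photon counting with pulsed nanosecond LED excitation at 280 nm, 298 K. Instrument response recorded with a scattering solution; 114 ps per channel. Decays fitted as a sum of exponentials by nonlinear least-squares reconvolution, with pre-exponential factors normalized to 1 and errors taken as three standard deviations. Fit judged by χ2 and weighted residuals; average lifetime from triexponential fits.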

| Number of binding sites n [1] | Stern–Volmer constant Ksv [1] | Bimolecular quenching rate parameter kq [1] | Fluorescence quenching mechanism [1] | Gibbs free energy ΔG ([2]; 298 K) | Gibbs free energy ΔG ([2]; 308 K) | Enthalpy ΔH [2] | Entropy ΔS [2] | τavg (average fluorescence lifetime of BSA) ([3]; ligand 2.46 μm) | α1 ([3]; ligand 2.46 μm) | α2 ([3]; ligand 2.46 μm) | α3 ([3]; ligand 2.46 μm) | τ1 ([3]; ligand 2.46 μm) | τ2 ([3]; ligand 2.46 μm) | τ3 ([3]; ligand 2.46 μm) | τavg (average fluorescence lifetime of BSA) ([3]; ligand 9.52 μm) | α1 ([3]; ligand 9.52 μm) | α2 ([3]; ligand 9.52 μm) | α3 ([3]; ligand 9.52 μm) | τ1 ([3]; ligand 9.52 μm) | Structure (SMILES) | also measured |
| --- | --- | --- | --- | --- | --- | --- | --- | --- | --- | --- | --- | --- | --- | --- | --- | --- | --- | --- | --- | --- | --- |
| 1 | 1.47 × 10^4 L mol^–1 | 1.47 × 10^12 | static quenching | –20.52 kJ mol^–1 | –19.22 kJ mol^–1 | –59.26 kJ mol^–1 | –0.13 kJ mol^–1 | 6.6 | 8.67% | 55.5% | 35.83% | 2.2687 | 5.696 | 7.962 | 6.7 | 13.49% | 84.08% | 2.43% | 2.6997 | C[C@H]1C(=O)CC[C@@H]2[C@]1(C)CC[C@H]1[C@@]2(C)CC[C@@]2(C)[C@@H]3CC(C)(C)CC[C@]3(C)CC[C@]12C [friedelin] | IC50 (Plasmodium falciparum): 7.2 µM; τ2 ([3]; ligand 9.52 μm): 6.576; τ3 ([3]; ligand 9.52 μm): 14.2863; τavg (average fluorescence lifetime of BSA) ([3]; ligand 16.09 μm): 6.8; α1 ([3]; ligand 16.09 μm): 9.59%; α2 ([3]; ligand 16.09 μm): 86.56%; α3 ([3]; ligand 16.09 μm): 3.85%; τ1 ([3]; ligand 16.09 μm): 2.21; τ2 ([3]; ligand 16.09 μm): 6.354; τ3 ([3]; ligand 16.09 μm): 14.127; τavg (average fluorescence lifetime of BSA) ([3]; ligand 22.22 μm): 6.5; α1 ([3]; ligand 22.22 μm): 25.73%; α2 ([3]; ligand 22.22 μm): 71.9%; α3 ([3]; ligand 22.22 μm): 2.37%; τ1 ([3]; ligand 22.22 μm): 3.978; τ2 ([3]; ligand 22.22 μm): 7.1; τ3 ([3]; ligand 22.22 μm): 1.075 |
| 1 | 2.57 × 10^4 L mol^–1 | 2.57 × 10^12 | static quenching | –24.28 kJ mol^–1 | –23.68 kJ mol^–1 | –42.16 kJ mol^–1 | –0.06 kJ mol^–1 | 6.2 | 26.45% | 67.78% | 5.77% | 2.971 | 6.871 | 0.8793 | 6.2 | 30.06% | 64.04% | 5.91% | 3.0512 | CC(C)=CCc1c(O)c(CC=C(C)C)c2oc3c(O)ccc(O)c3c(=O)c2c1O [gartanin] | τ2 ([3]; ligand 9.52 μm): 6.967; τ3 ([3]; ligand 9.52 μm): 0.8022; τavg (average fluorescence lifetime of BSA) ([3]; ligand 16.09 μm): 6.1; α1 ([3]; ligand 16.09 μm): 28.92%; α2 ([3]; ligand 16.09 μm): 64.86%; α3 ([3]; ligand 16.09 μm): 6.22%; τ1 ([3]; ligand 16.09 μm): 2.945; τ2 ([3]; ligand 16.09 μm): 6.882; τ3 ([3]; ligand 16.09 μm): 0.8547; τavg (average fluorescence lifetime of BSA) ([3]; ligand 22.22 μm): 6.2; α1 ([3]; ligand 22.22 μm): 30.4%; α2 ([3]; ligand 22.22 μm): 60.86%; α3 ([3]; ligand 22.22 μm): 8.74%; τ1 ([3]; ligand 22.22 μm): 3.254; τ2 ([3]; ligand 22.22 μm): 7.004; τ3 ([3]; ligand 22.22 μm): 0.9952 |
